{"source": "paper PMC4912403", "about": "(Nature chemical biology, 2016)", "key": {"[1]": {"test_system": "7 dpf zebrafish larvae", "assay": "zebrafish strobe light response", "assay_type": "in vivo, Danio rerio", "conditions": "for switch of strobe light response from freezing to escape behavior (in words): dose curves, freezing index, 7 dpf larvae, 1 hr incubation", "in_short": "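7 dpf larvae (EkkWill; TuAB sigmar1 frameshift mutants vs WT siblings) raised in 10 mM HEPES-E3 at 28 °C, 10 per well. Compound added at 1:100 from stock, 1 hr at 28 °C in ambient light; genetic tests included 10 μM scopolamine. Infrared video across alternating 1-min dark/strobe periods. Freezing index = third-quartile motion, strobe minus dark. 12 wells/dose; switching concentration taken from the dose-curve zero intercept.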"}, "[2]": {"target": "sigma-1 receptor (Cavia porcellus, UniProt Q60492)", "sequence (Q60492 whole entry)": "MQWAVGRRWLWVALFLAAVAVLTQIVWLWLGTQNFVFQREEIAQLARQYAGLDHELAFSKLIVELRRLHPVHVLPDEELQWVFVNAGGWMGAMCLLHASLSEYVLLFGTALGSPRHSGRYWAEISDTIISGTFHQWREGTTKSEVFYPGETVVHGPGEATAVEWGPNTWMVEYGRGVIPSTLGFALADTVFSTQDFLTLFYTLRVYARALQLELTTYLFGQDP", "assay": "sigma-1 radioligand competition binding assay", "design": "species or system rodent"}}, "note": "Entries after “also recorded” stand apart in the source; their conditions may differ.", "data": [{"smiles": "COC(=O)[C@H]1[C@@H](OC(=O)c2ccccc2)C[C@@H]2CC[C@H]1N2C", "note": "[cocaine]", "values": [{"measurement": "switch of strobe light response from freezing to escape behavior (in words)", "setting": "[1]", "result": "did not cause strobe-induced"}]}, {"smiles": "CC(N)Cc1ccccc1", "note": "(centres unmarked) [amphetamine]", "values": [{"measurement": "switch of strobe light response from freezing to escape behavior (in words)", "setting": "[1]", "result": "did not cause strobe-induced"}]}, {"smiles": "Cc1cccc(NC(=O)CCN2CCNCC2)c1", "note": "[Compound 27, 3-(piperazin-1-yl)-N-(m-tolyl)propanamide]", "values": [{"measurement": "sigma-1 binding (in words)", "setting": "[2]", "result": "lost its binding potency at sigma-1"}, {"measurement": "switch of strobe light response from freezing to escape behavior (in words)", "setting": "[1]", "result": "no effect; also recorded: ineffective at modulating behavior"}]}, {"smiles": "CN1CCC[C@H]1c1cccnc1", "note": "[nicotine]", "values": [{"measurement": "switch of strobe light response from freezing to escape behavior (in words)", "setting": "[1]", "result": "did not cause strobe-induced"}]}, {"smiles": "COC(=O)C(c1ccccc1)C1CCCCN1", "note": "(centres unmarked) [methylphenidate]", "values": [{"measurement": "switch of strobe light response from freezing to escape behavior (in words)", "setting": "[1]", "result": "did not cause strobe-induced"}]}, {"smiles": "COc1ccccc1N1CCN(CC(O)COc2cccc3ccccc23)CC1", "note": "(centres unmarked) [naftopidil]", "values": [{"measurement": "switch from freezing to escape at 5 μM", "setting": "[1]; 5 μM", "result": "just barely switched the zebrafish response from freezing to escape"}, {"measurement": "immobilization of larvae at 10 μM", "setting": "[1]; 10 μM, presumably due to toxicity", "result": "completely immobilized the larvae"}]}]}
